Measurements taken from ChEMBL document CHEMBL3580565, “Synthesis and Biological Evaluation of Cyclopentaquinoline Derivatives as Nonsteroidal Glucocorticoid Receptor Antagonists” (J Med Chem, 2015).

How the values were obtained:
[1] = Tmax in Sprague-Dawley rat at 10 mg/kg, po by LC/MS/MS analysis; type: ADME, organism-based; details: in vivo
How it was run: (§1)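 Male Sprague–Dawley rats dosed orally (n = 4). Jugular vein blood sampled at 0.25, 0.5, 1, 2, 4, 6 and 24 h into heparin, plasma obtained by centrifugation. Concentrations determined by LC/MS/MS.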

Estrogen receptor beta = Estrogen receptor beta (Homo sapiens, UniProt Q92731); assay: Displacement of fluormone ES2 from human recombinant estrogen receptor-beta expressed in insect Hi5 cells after 120 mins by fluorescence polarization assay; parameters: species or system BTI-TN-5B1-4
How it was run: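 Assay run at Cerep. Fluorescence polarization with Fluormone ES2 tracer, using recombinant human ERα expressed in Sf9 cells and ERβ expressed in Hi5 cells.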

[2] = AUC (0 to t) in Sprague-Dawley rat at 10 mg/kg, po by LC/MS/MS analysis; type: ADME, organism-based; details: in vivo; how it was run: as §1
Rattus norvegicus [3] = assay: Antidepressant-like activity in Wistar rat assessed as immobility time at 100 mg/kg, po administered at 1, 5, 23.5 hrs prior to testing measured for 5 mins by forced swimming test (reference value: 211.3 to 232.2 secs); type: functional
[4] = Total clearance in Sprague-Dawley rat at 1 mg/kg, iv by LC/MS/MS analysis; type: ADME, organism-based; details: in vivo
How it was run: (§2)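 Single intravenous dose to male Sprague–Dawley rats (n = 4). Jugular vein blood drawn at 0.05, 0.25, 0.5, 1, 2, 4, 8 and 24 h, heparin anticoagulant, plasma separated by centrifugation. Plasma drug level measured by LC/MS/MS.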

Rattus norvegicus [5] = assay: Antidepressant-like activity in Wistar rat assessed as decrease in immobility time at 10 mg/kg, po administered at 1, 5, 23.5 hrs prior to testing measured for 5 mins by forced swimming test relative to vehicle-treated control; type: functional; parameters: scale not given: the % may be the effect or the level left
[6] = Oral bioavailability (0 to infinity) in Sprague-Dawley rat at 10 mg/kg by LC/MS/MS analysis; type: ADME, organism-based; details: in vivo
How it was run: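 Bioavailability from paired studies in male Sprague–Dawley rats: 1 mg/kg i.v. and 10 mg/kg p.o. (n = 4 each). Jugular vein heparinized plasma sampled up to 24 h, quantified by LC/MS/MS.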

Progesterone receptor = molecular target: T1, Progesterone receptor (Homo sapiens, UniProt P06401); assay: Displacement of [3H]-progesterone from cytosolic fraction of human recombinant progesterone-B receptor by scintillation counting analysis
T1 sequence (P06401 whole entry): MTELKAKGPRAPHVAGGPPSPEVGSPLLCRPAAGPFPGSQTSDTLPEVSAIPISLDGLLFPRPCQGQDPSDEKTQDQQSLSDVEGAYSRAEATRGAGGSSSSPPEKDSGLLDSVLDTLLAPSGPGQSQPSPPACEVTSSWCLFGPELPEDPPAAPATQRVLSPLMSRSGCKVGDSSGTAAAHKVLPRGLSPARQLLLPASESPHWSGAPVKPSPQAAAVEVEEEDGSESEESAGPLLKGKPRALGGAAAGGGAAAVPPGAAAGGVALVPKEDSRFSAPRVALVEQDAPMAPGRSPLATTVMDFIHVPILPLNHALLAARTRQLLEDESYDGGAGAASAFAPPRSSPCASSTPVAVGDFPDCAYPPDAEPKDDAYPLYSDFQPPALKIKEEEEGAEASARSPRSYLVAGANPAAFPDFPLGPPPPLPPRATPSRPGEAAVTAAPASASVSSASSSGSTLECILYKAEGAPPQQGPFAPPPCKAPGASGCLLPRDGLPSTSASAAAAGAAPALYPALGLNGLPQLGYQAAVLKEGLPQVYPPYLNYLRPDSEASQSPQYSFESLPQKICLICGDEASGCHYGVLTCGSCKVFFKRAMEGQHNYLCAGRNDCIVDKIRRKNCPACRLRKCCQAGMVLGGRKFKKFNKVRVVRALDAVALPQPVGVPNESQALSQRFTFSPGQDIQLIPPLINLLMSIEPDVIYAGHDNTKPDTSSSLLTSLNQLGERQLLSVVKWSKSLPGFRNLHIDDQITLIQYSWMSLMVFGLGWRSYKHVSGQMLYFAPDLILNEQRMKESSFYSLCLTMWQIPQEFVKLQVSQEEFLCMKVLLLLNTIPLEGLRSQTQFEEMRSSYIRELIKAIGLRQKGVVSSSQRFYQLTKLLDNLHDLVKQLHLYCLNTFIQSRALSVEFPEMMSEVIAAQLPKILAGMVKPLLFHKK

Rattus norvegicus [7] = assay: Antidepressant-like activity in Wistar rat assessed as immobility time at 10 mg/kg, po administered at 1, 5, 23.5 hrs prior to testing measured for 5 mins by forced swimming test (reference value: 211.3 to 232.2 secs); type: functional
[8] = molecular target: T2, Mineralocorticoid receptor (Homo sapiens, UniProt P08235); assay: Displacement of [3H]-aldosterone from cytosolic fraction of human recombinant mineralocorticoid receptor by scintillation counting analysis
T2 sequence (P08235 whole entry): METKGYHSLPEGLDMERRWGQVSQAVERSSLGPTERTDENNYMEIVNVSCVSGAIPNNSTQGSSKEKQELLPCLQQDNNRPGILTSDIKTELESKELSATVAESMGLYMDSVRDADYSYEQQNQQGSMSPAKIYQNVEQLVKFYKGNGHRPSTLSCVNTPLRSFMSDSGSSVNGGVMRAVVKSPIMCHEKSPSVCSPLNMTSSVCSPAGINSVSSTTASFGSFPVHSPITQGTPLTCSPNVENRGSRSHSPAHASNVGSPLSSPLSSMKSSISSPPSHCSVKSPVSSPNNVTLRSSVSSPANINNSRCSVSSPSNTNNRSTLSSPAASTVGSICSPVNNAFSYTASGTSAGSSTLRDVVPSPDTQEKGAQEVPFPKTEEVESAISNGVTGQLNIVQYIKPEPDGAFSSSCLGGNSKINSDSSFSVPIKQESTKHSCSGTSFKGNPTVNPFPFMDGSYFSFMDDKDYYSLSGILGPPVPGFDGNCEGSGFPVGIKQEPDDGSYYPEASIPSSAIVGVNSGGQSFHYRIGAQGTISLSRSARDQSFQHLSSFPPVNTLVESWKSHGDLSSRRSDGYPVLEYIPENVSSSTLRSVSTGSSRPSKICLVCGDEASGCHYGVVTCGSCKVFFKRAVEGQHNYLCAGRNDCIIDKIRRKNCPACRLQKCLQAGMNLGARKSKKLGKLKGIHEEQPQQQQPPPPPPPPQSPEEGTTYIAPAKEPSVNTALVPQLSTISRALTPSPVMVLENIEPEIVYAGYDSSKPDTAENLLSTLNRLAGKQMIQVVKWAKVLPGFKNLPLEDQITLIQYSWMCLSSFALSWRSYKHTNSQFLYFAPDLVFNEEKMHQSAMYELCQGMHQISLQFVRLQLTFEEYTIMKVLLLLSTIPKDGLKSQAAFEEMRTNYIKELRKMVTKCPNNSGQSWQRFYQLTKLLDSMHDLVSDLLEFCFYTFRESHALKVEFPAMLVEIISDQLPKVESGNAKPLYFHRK

[9] = Cmax in Sprague-Dawley rat at 1 mg/kg, iv by LC/MS/MS analysis; type: ADME, organism-based; parameters: dose 1 mg/kg, route intravenous; details: in vivo; how it was run: as §2
[10] = Cmax in Sprague-Dawley rat at 10 mg/kg, po by LC/MS/MS analysis; type: ADME, organism-based; parameters: dose 10 mg/kg, route oral; details: in vivo; how it was run: as §1
[11] = Half life in Sprague-Dawley rat at 10 mg/kg, po by LC/MS/MS analysis; type: ADME, organism-based; details: in vivo; how it was run: as §1

Estrogen receptor beta, sequence (Q92731 whole entry): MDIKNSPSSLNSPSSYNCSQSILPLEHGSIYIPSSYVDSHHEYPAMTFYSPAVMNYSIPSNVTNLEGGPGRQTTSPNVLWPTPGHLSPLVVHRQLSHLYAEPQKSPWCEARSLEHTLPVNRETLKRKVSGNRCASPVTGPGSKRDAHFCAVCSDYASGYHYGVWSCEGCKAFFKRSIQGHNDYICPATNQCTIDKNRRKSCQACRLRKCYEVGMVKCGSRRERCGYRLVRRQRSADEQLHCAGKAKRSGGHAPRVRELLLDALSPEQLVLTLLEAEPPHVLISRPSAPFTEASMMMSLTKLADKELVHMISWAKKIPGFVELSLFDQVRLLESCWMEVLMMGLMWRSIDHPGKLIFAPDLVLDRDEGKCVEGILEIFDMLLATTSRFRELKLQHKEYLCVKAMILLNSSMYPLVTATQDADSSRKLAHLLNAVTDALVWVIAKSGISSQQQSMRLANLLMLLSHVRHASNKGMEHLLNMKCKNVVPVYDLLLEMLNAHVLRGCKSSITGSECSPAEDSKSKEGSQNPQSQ

Tmax [1]: 3.5 h
Ki (Estrogen receptor beta): > 2300 nM
AUC(0-t) [2]: 2420 ng·h/mL
clearance [4]: 37.1 mL/min/kg
bioavailability [6]: 59%
Ki (Progesterone receptor): 1480 nM
Ki [8]: > 3000 nM
Cmax [9]: 633 ng/mL
Cmax [10]: 273 ng/mL
half-life [11]: 4.6 h
SMILES: Cc1noc(C)c1-c1cc2c(c3c1CCC3)NC(C)(C)C(=O)C2(C)C
Time (Rattus norvegicus [3]): 187.3 s
Activity (Rattus norvegicus [5]): 89.1%
Time (Rattus norvegicus [7]): 206.8 s
